The target of test [1] is T1, Adrenergic receptor beta (Rattus norvegicus) (UniProt P18090+P10608+P26255). Put plainly: % specific binding blocked by the compound fraction of 2.6(x10E-6) in beta adrenergic receptor from lung membranes, after serial wash. Type of test: tissue-based. Put shortly:
(§1)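 Rat heart or lung membranes (ca. 500 or 150 μg protein) preincubated with compound 1 h at 30 °C, centrifuged, then washed five times (resuspend in buffer, 10 min at 30 °C, centrifuge). Residual specific (–)-[³H]dihydroalprenolol binding (5 nM, 20 min, 30 °C, 50 mM Tris/10 mM MgCl₂ pH 7.4; nonspecific defined with 10 μM (±)-alprenolol) compared with washed untreated membranes; percent inhibition, ≥2 experiments in triplicate.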

Test [2] concerns the target T1, Adrenergic receptor beta (Rattus norvegicus). The experiment in a line: % specific binding blocked by the compound fraction of 5.6(x10E-6) in beta adrenergic receptor from lung membranes, after serial wash. The class given is tissue-based. Put shortly:
as §1

Test [3] shares this target. Put plainly: % specific binding blocked by the compound fraction of 5.6(x10E-6) in beta adrenergic receptor from heart membranes, after serial wash. The method, boiled down:
as §1

Test [4] has the same target. Put plainly: % specific binding blocked by the compound fraction of 2.6(x10E-6) in beta adrenergic receptor from heart membranes, after serial wash. The method, boiled down: as §1
Test [5] shares this target. Put plainly: % specific binding blocked by the compound fraction of 2.6 (1x10E- 5) in beta adrenergic receptor from lung membranes, after serial wash. Type of test: tissue-based. Put shortly: as §1
Test [6] shares this target. The experiment in a line: % specific binding blocked by the compound fraction of 5.6 (1x10E- 5) in beta adrenergic receptor from heart membranes, after serial wash. The method, boiled down:
as §1

For test [7] the target is unchanged. The experiment in a line: % specific binding blocked by the compound fraction of 5.6 (1x10E- 5) in beta adrenergic receptor from lung membranes, after serial wash. Type of test: tissue-based. Put shortly: as §1
Test [8] shares this target. The experiment in a line: % specific binding blocked by the compound fraction of 2.6 (1x10E- 5) in beta adrenergic receptor from heart membranes, after serial wash. The method, boiled down: as §1

Turning to `C=CCc1ccccc1OCC(O)CNC(C)COC(C)COC(C)COCC(C)N` (configuration not stated), the Binding worked out at 14% in test [1], 0% in test [2], 0% in test [3] and 3.8% in test [4].
On to `CC(N)COCC(C)OCC(C)OCC(C)N` (configuration not stated), for which the Binding in test [5], in test [6], in test [7] and in test [8] was 0% each time.
Consider `C=CCc1ccccc1OCC(O)CNC(C)COCC(C)OCC(C)OCC(C)N(CC(O)COc1ccccc1CC=C)CC(O)COc1ccccc1CC=C` (configuration not stated), for which the Binding worked out at 68% in test [1] and 26% in test [4].
In the same order, the values of `C=CCc1ccccc1OCC(O)CNC(C)COCC(C)OCC(C)OCC(C)NCC(O)COc1ccccc1CC=C` (configuration not stated) are 77% and 42.5%.

Source of the values: ChEMBL document CHEMBL1122311, “beta-Adrenergic antagonists with multiple pharmacophores: persistent blockade of receptors” (J Med Chem, 1983).
